Test results from ChEMBL document CHEMBL1123463, “Two stereoisomeric imidazoline derivatives: synthesis and optical and alpha 2-adrenoceptor activities” (J Med Chem, 1986).

Key:
Rattus norvegicus [1] = assay: Maximal decrease of heart rate calculated as bradycardiac activity after intravenous injection of 3.16 ug/kg in rats; assay type: functional
Summary of the method: (§1)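 Anesthetized male normotensive Wistar rats (200-350 g; ip sodium pentobarbitone 75.0 mg/kg), cannulated trachea, kept at ca. 37 °C rectal. Pulse rate recorded continuously; following ~20 min stabilization each rat received one iv dose in saline (1 mL/kg, expressed as hydrochloride). Maximal fall in heart rate measured.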

Rattus norvegicus [2] = assay: Maximal decrease of arterial blood pressure (MAP)after intravenous injection of compound at a dose of 0.561 ug/kg in rats; assay type: functional
Summary of the method: (§2)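 Male normotensive Wistar rats (200-350 g) anesthetized with ip sodium pentobarbitone 75.0 mg/kg; trachea cannulated, spontaneous breathing, rectal temperature ca. 37 °C. Arterial pressure recorded continuously. After ~20 min stabilization, single iv injection in saline (1 mL/kg; doses as hydrochloride), one injection per animal. Read-out: maximal fall in mean arterial pressure.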

Rattus norvegicus [3] = assay: Maximal decrease of arterial blood pressure (MAP) after intravenous injection of compound at a dose of 10 ug/kg in rats; assay type: functional; summary of the method: as §2
Rattus norvegicus [4] = assay: Maximal decrease of arterial blood pressure (MAP) after intravenous injection of compound at a dose of 3.16 ug/kg in rats; assay type: functional; summary of the method: as §2
Rattus norvegicus [5] = assay: Maximal decrease of arterial blood pressure (MAP) after intravenous injection of compound at a dose of 1 ug/kg in rats; assay type: functional; summary of the method: as §2
Rattus norvegicus [6] = assay: Maximal decrease of heart rate calculated as bradycardiac activity after intravenous injection of 0.561 ug/kg in rats; assay type: functional; summary of the method: as §1
Rattus norvegicus [7] = assay: Maximal decrease of heart rate calculated as bradycardiac activity after intravenous injection of 5.61ug/kg in rats; assay type: functional; summary of the method: as §1
Rattus norvegicus [8] = assay: Maximal decrease of heart rate calculated as bradycardiac activity after intravenous injection of 1 ug/kg in rats; assay type: functional; summary of the method: as §1
Rattus norvegicus [9] = assay: Maximal decrease of heart rate calculated as bradycardiac activity after intravenous injection of 10 ug/kg in rats; assay type: functional; summary of the method: as §1
[10] = target: T1, Adrenergic receptor alpha-2 (Rattus norvegicus, UniProt P22086+P19328+P22909); assay: Compound was tested for its ability to inhibit specific binding of [3H]clonidine to alpha-2 adrenergic receptor in rat brain; assay type: tissue-based
T1 sequence (P22086 whole entry): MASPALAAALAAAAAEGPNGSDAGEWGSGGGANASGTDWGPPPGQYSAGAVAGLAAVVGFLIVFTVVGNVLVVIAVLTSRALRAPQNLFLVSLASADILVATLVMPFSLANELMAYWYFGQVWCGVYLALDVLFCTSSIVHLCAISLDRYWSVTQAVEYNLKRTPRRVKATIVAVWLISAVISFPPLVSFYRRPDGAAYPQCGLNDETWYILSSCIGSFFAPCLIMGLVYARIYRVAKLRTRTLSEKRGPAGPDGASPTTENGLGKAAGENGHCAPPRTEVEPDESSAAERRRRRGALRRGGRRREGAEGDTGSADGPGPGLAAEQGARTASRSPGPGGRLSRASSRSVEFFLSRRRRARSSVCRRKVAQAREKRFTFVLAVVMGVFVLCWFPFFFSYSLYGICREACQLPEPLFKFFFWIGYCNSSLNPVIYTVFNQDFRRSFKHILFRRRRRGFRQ
T1 sequence (P19328 whole entry): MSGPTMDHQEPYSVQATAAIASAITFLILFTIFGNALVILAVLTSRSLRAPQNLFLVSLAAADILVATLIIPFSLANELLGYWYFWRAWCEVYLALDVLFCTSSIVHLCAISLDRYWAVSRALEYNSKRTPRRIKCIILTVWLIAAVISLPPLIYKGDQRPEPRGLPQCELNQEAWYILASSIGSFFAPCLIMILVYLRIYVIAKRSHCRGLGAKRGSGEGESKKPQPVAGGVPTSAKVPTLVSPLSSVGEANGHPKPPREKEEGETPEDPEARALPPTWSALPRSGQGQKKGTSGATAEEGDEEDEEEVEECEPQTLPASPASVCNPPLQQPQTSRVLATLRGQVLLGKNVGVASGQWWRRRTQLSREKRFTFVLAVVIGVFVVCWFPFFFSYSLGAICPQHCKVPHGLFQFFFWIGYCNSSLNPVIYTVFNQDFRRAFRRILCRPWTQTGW
T1 sequence (P22909 whole entry): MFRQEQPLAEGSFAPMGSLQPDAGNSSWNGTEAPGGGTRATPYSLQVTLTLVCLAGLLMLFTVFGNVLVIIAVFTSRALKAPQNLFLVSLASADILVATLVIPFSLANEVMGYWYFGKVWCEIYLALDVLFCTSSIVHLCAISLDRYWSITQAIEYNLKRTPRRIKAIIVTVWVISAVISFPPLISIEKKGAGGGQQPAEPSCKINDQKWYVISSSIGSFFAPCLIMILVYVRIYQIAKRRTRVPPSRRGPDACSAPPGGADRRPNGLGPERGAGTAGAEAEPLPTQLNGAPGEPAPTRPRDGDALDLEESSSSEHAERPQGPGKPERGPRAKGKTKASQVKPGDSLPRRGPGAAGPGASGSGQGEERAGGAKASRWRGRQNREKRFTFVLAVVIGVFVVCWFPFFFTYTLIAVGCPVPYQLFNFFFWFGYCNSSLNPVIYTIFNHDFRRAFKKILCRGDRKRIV

Rattus norvegicus [11] = assay: Maximal decrease of arterial blood pressure(MAP) after intravenous injection of compound at a dose of 5.61ug/kg in rats; assay type: functional; summary of the method: as §2
[12] = target: T1, Adrenergic receptor alpha-2; assay: Compound was tested for its ability to inhibit specific binding of [3H]clonidine to alpha-2-adrenoceptor in rat brain; assay type: tissue-based

IC50 [10] [nM]	IC50 [12] [nM]	SMILES	Heart rate (Rattus norvegicus [1])	MAP (Rattus norvegicus [2]) [mmHg]	MAP (Rattus norvegicus [3]) [mmHg]	MAP (Rattus norvegicus [4]) [mmHg]	MAP (Rattus norvegicus [5]) [mmHg]	Heart rate (Rattus norvegicus [6])	Heart rate (Rattus norvegicus [7])	Heart rate (Rattus norvegicus [8])	Heart rate (Rattus norvegicus [9])	MAP (Rattus norvegicus [11]) [mmHg]
7.25		CC(Oc1c(Cl)cccc1Cl)C1=NCCN1.Cl (racemic) [LOFEXIDINE HYDROCHLORIDE]	-137	-22.6	-54.2	-37.6	-26.8	-52	-132	-83	-138	-48.8
	3.6	CC(Oc1c(Cl)cccc1Cl)C1=NCCN1.Cl (stereo in doubt) [LOFEXIDINE HYDROCHLORIDE]	-97		-53	-29.8	-13.8		-96	-46	-134	-41.6
	43	CC(Oc1c(Cl)cccc1Cl)C1=NCCN1.Cl (single isomer, unassigned; (+)) [LOFEXIDINE HYDROCHLORIDE]	-36		-10.6	-11.7	-7.4			-7	-61	
